The values that follow come from ChEMBL document CHEMBL1221219, “Selective blockade of 2-arachidonoylglycerol hydrolysis produces cannabinoid behavioral effects” (Nat Chem Biol, 2009).

Assay [1] concerns the target T1, Cytosolic phospholipase A2 (Homo sapiens) (UniProt P47712).
T1 sequence (whole entry): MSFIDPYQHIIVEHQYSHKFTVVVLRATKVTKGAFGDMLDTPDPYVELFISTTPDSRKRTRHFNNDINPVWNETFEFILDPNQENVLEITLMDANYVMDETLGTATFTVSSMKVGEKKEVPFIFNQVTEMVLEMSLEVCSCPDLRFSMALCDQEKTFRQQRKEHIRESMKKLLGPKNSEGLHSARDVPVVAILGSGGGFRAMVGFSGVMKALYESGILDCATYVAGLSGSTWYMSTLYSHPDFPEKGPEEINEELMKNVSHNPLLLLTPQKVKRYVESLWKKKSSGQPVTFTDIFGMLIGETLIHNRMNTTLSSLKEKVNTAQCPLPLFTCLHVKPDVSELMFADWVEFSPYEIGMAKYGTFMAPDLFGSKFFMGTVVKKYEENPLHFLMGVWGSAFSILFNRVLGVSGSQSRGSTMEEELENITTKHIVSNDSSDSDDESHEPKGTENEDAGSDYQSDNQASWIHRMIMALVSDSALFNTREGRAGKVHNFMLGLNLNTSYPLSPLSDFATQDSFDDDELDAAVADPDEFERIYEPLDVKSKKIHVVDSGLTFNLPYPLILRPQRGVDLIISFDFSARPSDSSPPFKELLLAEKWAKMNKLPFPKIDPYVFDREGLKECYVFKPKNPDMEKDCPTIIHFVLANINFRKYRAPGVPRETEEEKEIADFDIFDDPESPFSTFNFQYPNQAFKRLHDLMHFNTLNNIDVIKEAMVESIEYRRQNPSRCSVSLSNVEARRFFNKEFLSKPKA
Description: Inhibition of recombinant cPLA2 4a expressed in HEK293 cells assessed as hydrolysis of PAPC to arachidonic acid at 20 uM TLC assay. Format: cell-based.

Assay [2] deals with Mus musculus. Description: Inhibition of MAGL in C57B1/6J mouse brain membrane at 4 mg/kg, ip after 4 hrs by competitive activity-based protein profiling method relative to control. Format: functional. The note with it: route intraperitoneal. An outline of the steps: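 Male C57Bl/6J mice (6-8 weeks, 20-26 g) dosed i.p. in 4:1 v/v PEG300:Tween80 vehicle at 4 ul g^-1; killed 4 h post-dose. Brain membrane proteomes were then labelled with FP-rhodamine (2 μM, 30 min, room temperature), resolved by SDS-PAGE and scanned in-gel for fluorescence. MAGL signal was compared with vehicle-treated controls.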

Assay [3] concerns Mus musculus. Briefly: Inhibition of PLA2G7 in C57B1/6J mouse brain membrane at 16 mg/kg, ip after 4 hrs by competitive activity-based protein profiling-MudPIT method. It is filed as functional, organism-based. Details: dose 16 mg/kg. An outline of the steps: (§1)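 After i.p. dosing in 4:1 PEG300:Tween80, male C57Bl/6J mice were killed at 4 h. Brain membrane proteomes from treated and vehicle mice were labelled with FP-biotin. Labelled proteins were enriched on avidin, digested on-bead with trypsin and analysed by multidimensional LC-MS. Proteins were identified by SEQUEST, and dosed samples were compared with vehicle.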

Assay [4] relates to Mus musculus. Description: Inhibition of LYPLA3 in C57B1/6J mouse brain membrane at 16 mg/kg, ip after 4 hrs by competitive activity-based protein profiling-MudPIT method. It is filed as functional, organism-based. Set-up: dose 16 mg/kg. An outline of the steps: as §1
In assay [5] the test system is Mus musculus. Description: Inhibition of PRCP in C57B1/6J mouse brain membrane at 16 mg/kg, ip after 4 hrs by competitive activity-based protein profiling-MudPIT method. Format: functional, organism-based. Details: dose 16 mg/kg. The method, boiled down:
as §1

Assay [6] deals with Mus musculus. Description: Antinociceptive activity against formalin-induced pain in C57B1/6J mouse assessed as paw lifting or licking during late phase (20-40 mins) at 40 m/kg, po administered 2 hrs before formalin challenge pretreated with rimonabant. It is filed as functional, organism-based.
Assay [7] has as its system Mus musculus. Briefly: Inhibition of BAT5 in C57B1/6J mouse brain membrane at 16 mg/kg, ip after 4 hrs by competitive activity-based protein profiling-MudPIT method. It is filed as functional, organism-based. Details: dose 16 mg/kg. The method, boiled down:
(§2)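 Mice were dosed 16 mg kg^-1 i.p. or vehicle and killed at 4 h. Brain membrane proteomes were labelled with FP-biotin, avidin-enriched, trypsin-digested on bead, analysed by multidimensional LC-MS and identified by SEQUEST.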

Assay [8] has as its system Mus musculus. Briefly: Change in anandamide level in C57B1/6J mouse brain at 16 mg/kg, ip by LC-MS. It is filed as functional, organism-based. Set-up: dose 16 mg/kg. An outline of the steps: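 Mice received 16 mg kg^-1 i.p. in 4:1 PEG300:Tween80 and were killed at 0.5, 1, 2, 4, 8 and 24 h. Brain lipids, including N-acylethanolamines, MAGs, free fatty acids and arachidonic acid, were measured by LC-MS.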

In assay [9] the test system is Mus musculus. Description: Inhibition of FAAH in C57B1/6J mouse brain membrane at 10 mg/kg, ip by competitive activity-based protein profiling method. It is filed as functional, organism-based. Details: dose 10 mg/kg.
Assay [10] relates to Mus musculus. Description: Inhibition of FAAH in C57B1/6J mouse brain membrane at 16 mg/kg, ip after 4 hrs by competitive activity-based protein profiling method relative to control. Set-up: scale not given: the % may be the effect or the level left. The note with it: route intraperitoneal. It is filed as functional. An outline of the steps: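 Male C57Bl/6J mice (6-8 weeks, 20-26 g) given inhibitor i.p. in 4:1 v/v PEG300:Tween80 at 4 ul g^-1 (4-40 mg kg^-1); vehicle controls. Brain membrane proteomes (1 mg ml^-1 in PBS) labelled with FP-rhodamine (2 μM) for 30 min at room temperature. Readout by SDS-PAGE and in-gel fluorescence scanning, compared with vehicle.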

The subject of assay [11] is Mus musculus. Description: Inhibition of APT2 in C57B1/6J mouse brain membrane at 16 mg/kg, ip after 4 hrs by competitive activity-based protein profiling-MudPIT method. It is filed as functional, organism-based. Set-up: dose 16 mg/kg. The method, boiled down:
as §2

In assay [12] the test system is Mus musculus. Description: Inhibition of DPP8 in C57B1/6J mouse brain membrane at 16 mg/kg, ip after 4 hrs by competitive activity-based protein profiling-MudPIT method. It is filed as functional, organism-based. Set-up: dose 16 mg/kg. An outline of the steps: as §2
The test system of assay [13] is Mus musculus. Description: Induction of hypomotility in CB1 receptor deficient C57B1/6J mouse at 16 mg/kg, ip. It is filed as functional, organism-based. Details: dose 16 mg/kg. The method, boiled down: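 Male C57Bl/6J mice, 6-8 weeks, 20-26 g, given 16 mg kg^-1 i.p. in 4:1 v/v PEG300:Tween80 at 4 μl g^-1; vehicle controls received PEG300:Tween80 alone. Cannabinoid effects were scored in the tetrad test.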

For assay [14], the system named is Mus musculus. Description: Inhibition of FAAH in C57B1/6J mouse brain membrane assessed as elevated level of anandamide at 10 mg/kg, ip by competitive activity-based protein profiling method. It is filed as functional, organism-based. Details: dose 10 mg/kg.
The test system of assay [15] is Mus musculus. Description: Antinociceptive activity against C57B1/6J mouse at assessed as latency in reaction time required for thermal stimulus-induced tail flicking at 16 mg/kg, ip after 2 hrs. It is filed as functional, organism-based. Details: dose 16 mg/kg. An outline of the steps: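 Tail immersion assay of thermal pain in male C57Bl/6J mice, 6-8 weeks. Dose 16 mg kg^-1 i.p. in 4:1 v/v PEG300:Tween80 at 4 μl g^-1, with vehicle controls.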

Assay [16] concerns the target T1, Cytosolic phospholipase A2 (Homo sapiens). Description: Inhibition of recombinant cPLA2 4a expressed in HEK293 cells at 20 uM by radiolabeled TLC assay. It is filed as cell-based.

The source made the active and inactive calls. No cut-off for these calls is given here.

In the case of `O=C(Oc1ccc([N+](=O)[O-])cc1)N1CCC(C(O)(c2ccc3c(c2)OCO3)c2ccc3c(c2)OCO3)CC1`, the inhibition entry (in assay [1]; in the assay with Mus musculus [3]; with Mus musculus [4]; in the assay on Mus musculus [5]; with Mus musculus [7]; with Mus musculus [11]) was “inactive” throughout. The inhibition entry (in the assay with Mus musculus [12]; in assay [16]) was “inactive” in each case. Moreover, the “fold change (FC)” value with Mus musculus [2] was found to be 5. Also, the result in the assay with Mus musculus [6], with Mus musculus [8] and in the assay with Mus musculus [13] was inactive. Also, the inhibition result with Mus musculus [9] and in the assay with Mus musculus [14] was “Active” in each case. Moreover, in the assay with Mus musculus [10], the Activity is 35%. Also, in the assay with Mus musculus [15], the result was Active.
